# Screens: PubChem BioAssay, The Scripps Research Institute Molecular Screening Center
# Only some compounds are listed: those with a hit (about 1.9% of all), similar ones and a draw of the others.
# PLC-gamma1 inh: PLC-gamma1 enzyme inhibitors, primary screen, biochemical, fluorescence, purified enzyme | 1-phosphatidylinositol 4,5-bisphosphate phosphodiesterase gamma-1 (Homo sapiens), P19174 | fluorogenic substrate | inhibition, % at 12.2 µM | actives 0.84% (n = 370,000); in the data active = inhibition above about 9.5%
# PLC-beta3 inh: human PLC-beta3 inhibitors, primary screen, biochemical, fluorescence | actives 0.18% (n = 370,000) | inhibition, % at 12.2 µM | Purified PLC-beta3, fluorogenic substrate | AID 720704, 2013 | 1-phosphatidylinositol 4,5-bisphosphate phosphodiesterase beta-3 (Homo sapiens), Q01970; in the data active = inhibition above about 11%;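 note: 0% = median of compound wells on plate and 100% = full blocker control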
# sPLA2-III inh: human group III sPLA2 inhibitors, primary screen, biochemical, QFRET, BODIPY PC-A2 liposome substrate; Group 3 secretory phospholipase A2 (Homo sapiens), Q9NZ20; AID 743126, 2013; actives 0.56% (n = 370,000); QFRET BODIPY PC-A2 liposome hydrolysis, fluorescence; inhibition, % at 12.2 µM;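 active = inhibition above mean plus 3 SD of compounds lying within the high and low control bounds, cut at about 19% in these data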;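 note: 0% = median of test compound wells and 100% = no enzyme DMSO wells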
# ARFGAP1 inh: inhibitors of rat ARFGAP1 GAP activity, primary screen, biochemical, fluorescence polarization, GDP tracer; Arfgap1-stimulated ARF1 GTP hydrolysis, GDP FP detection; ADP-ribosylation factor GTPase-activating protein 1 (Rattus norvegicus), Q62848; actives 0.26% (n = 360,000); inhibition, % at 16.5 µM;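 active = inhibition above a per-plate limit, mean inhibition of low control wells plus 3 SD, cut at about 25% in these data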;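 note: 0% = DMSO wells with enzyme and 100% = wells lacking Arfgap1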
#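 Material – truncated rat Arfgap1 GAP domain · Buffer or medium – HEPES-based buffer, pH 7.5 · Reagent – human ARF1(Δ1-17)-GTP substrate · Dosing – 16.5 µM single point, 1.26% DMSO · Schedule – GTP hydrolysis reaction 2 h at 25 °C · Technique – GDP detection by fluorescence polarization · Benchmarks – No-Arfgap1 wells (100%) versus DMSO full-reaction wells (0%) · Repeats – single replicate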
# ASAP1 GAP inh: inhibitors of human ASAP1 ArfGAP activity, primary screen, biochemical, fluorescence polarization; Arf-GAP with SH3 domain, ANK repeat and PH domain-containing protein 1 (Homo sapiens), …; actives 0.19% (n = 360,000); AID 624377, 2012; inhibition, % at 16.5 µM; ASAP1-stimulated ARF1 GTP hydrolysis, GDP FP detection; in the data active = inhibition above about 25%;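 note: 0% = vehicle with enzyme and substrate and 100% = no enzyme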
# Target sequence (Q9ULH1 325-724 limits assumed): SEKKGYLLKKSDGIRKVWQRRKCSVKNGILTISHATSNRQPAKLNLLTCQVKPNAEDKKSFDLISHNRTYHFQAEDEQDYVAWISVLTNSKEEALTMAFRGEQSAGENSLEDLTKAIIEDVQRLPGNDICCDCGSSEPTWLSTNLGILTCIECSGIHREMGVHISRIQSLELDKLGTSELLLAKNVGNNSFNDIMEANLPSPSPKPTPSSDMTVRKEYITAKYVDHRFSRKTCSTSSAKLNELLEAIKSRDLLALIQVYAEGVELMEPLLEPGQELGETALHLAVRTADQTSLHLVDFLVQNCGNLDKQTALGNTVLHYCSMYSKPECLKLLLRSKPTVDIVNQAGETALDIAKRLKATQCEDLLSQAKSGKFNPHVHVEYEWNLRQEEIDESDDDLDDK
# Starred values were filed as active, the others as inactive; . = no result given.
SMILES,PLC-gamma1 inh,PLC-beta3 inh,sPLA2-III inh,ARFGAP1 inh,ASAP1 GAP inh
CC1CCC2(CCC(=O)N2CCCO)CC1 (stereo not given),0,1,4,.,.
Cc1cccc(N2CCN(C(=O)CCCn3c(=O)c4cccn4c4cccnc43)CC2)c1C,0,-9,3,3,-5
COCCN=c1scc(-c2cccs2)n1/N=C/c1ccc(O)c(O)c1O,-20,-22,42*,-2,23
CCCn1c(/C=N/Nc2nc3ccccc3[nH]2)nc2ccccc21,-21,-26,31*,13,1
Cn1cccc1C(=O)N1CCN(S(=O)(=O)c2ccc(C(C)(C)C)cc2)CC1,0,-1,-8,.,.
COc1ccc(C(=O)OCCN2CCN(C3CN(Cc4cn(Cc5cccc(C)c5)nn4)S(=O)(=O)C3)CC2)cc1OC (stereo not given),-3,2,-8,.,.
Cc1onc(-c2ccccc2)c1C(=O)Nc1ccccc1N1CCOCC1,13*,2,-5,-10,-4
C=CCN1[C@H](CC(C)C)COc2cc(N3CCCC3)ccc2S1(=O)=O,2,1,6,.,.
CCc1ccc(C(=O)/C=C2\Sc3ccccc3NC2=O)cc1,1,0,41*,12,7
CC(C)(CN1CCNCC1)NS(=O)(=O)c1ccc(Cl)cc1,16*,-1,-29,-2,1
CCCOc1ccccc1C(=O)N(Cc1cccs1)C1CCS(=O)(=O)C1 (stereo not given),3,12*,4,-1,0
O=S1(=O)CCN2C(c3ccc4c(c3)CCCC4)=CSC2=N1,1,11*,6,-9,-5
CNc1nc(Cl)nc(Nc2ccccc2)n1,-1,1,6,13,-1
Cc1oc2cc([N+](=O)[O-])c(O)c([N+](=O)[O-])c2c1C(=O)c1ccc(Cl)cc1,10*,11*,-22,-10,-11
Cc1cc(NC(=O)C2CCCC2)n(-c2nc3ccccc3[nH]2)n1,11*,5,8,8,-8
O=C(NCCCN1CCOCC1)[C@@H]1CSC2c3ccccc3C(=O)N21 (stereo not given in full),3,3,2,6,-10
O=c1[nH]c(=S)[nH]c2c1C(c1ccc(Br)cc1)c1c([nH]c(=S)[nH]c1=O)O2,24*,-4,-26,-50,-22
O=C(Nc1nc(-c2cccs2)c(-c2ccccc2)s1)c1ccco1,-25,-35,1,34*,15
COC(=O)N1C[C@H](OC(=O)c2ccc(-c3ccccc3)cc2)[C@H]2C[C@@H]1c1ccccc1O2,0,-1,11,-1,0
CC1=NNC(=O)/C1=C\c1cn(-c2ccccc2)nc1-c1ccccc1,10*,3,-13,12,-4
O=C(/C=C/c1ccccc1)OCC(=O)N1CCCC1,11*,-6,-2,-3,-5
O=[N+]([O-])c1cc(S(=O)(=O)N2CCOCC2)ccc1N1CCNCC1,-1,6,4,-3,-1
COc1ccc2[nH]c3c(c2c1)CCN[C@]31C(=O)N(C)c2ccc(Br)cc21,0,-1,-10,.,.
CC1(C)CC2CC(C)(CN2C(=O)COC(=O)c2ccccc2C(F)(F)F)C1 (stereo not given),12*,-5,5,2,2
O=C(O)c1cc(-c2ccccc2)nn1CC1CC(c2cccc([N+](=O)[O-])c2)=NO1 (stereo not given),9.9*,6,7,0,0
COc1cccc(N=Nc2c(=O)[nH]n3c(=O)c4c([nH]c23)CCC4)c1,1,2,-5,2,6
CC(C)N1CCCCC(NC(=O)c2ccc(Br)cc2)C1=O (stereo not given),0,1,6,.,.
COC(=O)C1CN(Cc2ccc(OC)cc2)CCS(=O)(=O)N1Cc1ccc(C(F)(F)F)cc1 (stereo not given),2,1,1,.,.
